For one assay, the target named is T1, Aminopeptidase N (Sus scrofa, UniProt P15145).
T1 sequence (P15145 whole entry): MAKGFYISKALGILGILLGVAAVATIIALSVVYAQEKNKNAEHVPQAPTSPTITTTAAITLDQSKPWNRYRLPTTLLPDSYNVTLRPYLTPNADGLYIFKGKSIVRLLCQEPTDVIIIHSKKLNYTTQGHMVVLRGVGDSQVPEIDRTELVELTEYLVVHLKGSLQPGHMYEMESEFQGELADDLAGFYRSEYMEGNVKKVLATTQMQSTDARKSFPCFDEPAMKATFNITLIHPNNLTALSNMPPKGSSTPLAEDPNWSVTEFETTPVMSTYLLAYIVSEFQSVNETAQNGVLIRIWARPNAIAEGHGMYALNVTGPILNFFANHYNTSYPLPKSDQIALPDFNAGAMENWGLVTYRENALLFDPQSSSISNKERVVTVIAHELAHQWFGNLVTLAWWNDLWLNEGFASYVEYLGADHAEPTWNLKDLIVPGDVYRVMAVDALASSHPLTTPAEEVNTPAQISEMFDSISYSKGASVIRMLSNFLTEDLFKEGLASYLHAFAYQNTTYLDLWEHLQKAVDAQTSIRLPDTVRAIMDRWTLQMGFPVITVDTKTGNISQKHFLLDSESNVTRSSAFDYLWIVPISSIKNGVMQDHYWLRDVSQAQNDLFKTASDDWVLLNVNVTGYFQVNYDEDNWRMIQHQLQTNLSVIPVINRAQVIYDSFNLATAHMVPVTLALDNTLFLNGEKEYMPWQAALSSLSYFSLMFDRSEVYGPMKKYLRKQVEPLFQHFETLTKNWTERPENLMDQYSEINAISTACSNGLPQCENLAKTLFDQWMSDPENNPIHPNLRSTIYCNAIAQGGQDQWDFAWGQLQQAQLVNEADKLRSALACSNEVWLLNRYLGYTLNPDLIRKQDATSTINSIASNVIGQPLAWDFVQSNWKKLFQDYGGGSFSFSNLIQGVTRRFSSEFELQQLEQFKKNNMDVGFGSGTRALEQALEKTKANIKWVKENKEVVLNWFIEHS
Nature of the assay: Inhibition of APN in pig kidney microsomes assessed as reduction in p-nitroanilide release using L-leu-p-nitroanilide as substrate incubated for 30 mins by UV absorption based analysis.

Assay [1] concerns the target T2, RAC-alpha serine/threonine-protein kinase (Homo sapiens, UniProt P31749). The settings on record: dose 200.0 nM, time 40.0 min.
For assay [2], the target named is T2, RAC-alpha serine/threonine-protein kinase. The experiment in a line: Inhibition of AKT1 (unknown origin) incubated for 40 mins in presence of ATP by Kinase-Glo reagent based luminescence analysis. A general note: In Kinase-Glo more light means more ATP remaining.
For another assay, the system named is NCI-H1975. Nature of the assay: Antiproliferative activity against human NCI-H1975 cells assessed as reduction in cell viability incubated for 72 hrs by MTT assay. The settings on record: NCI-H1975, 72 h. It is filed as functional, cell-based.
Another assay has as its system MCF7. Nature of the assay: Antiproliferative activity against human MCF7 cells assessed as reduction in cell viability incubated for 72 hrs by MTT assay. It is filed as functional, cell-based. The conditions noted are these: MCF7, 72 h. (Formazan colour is commonly taken as a measure of viable cells.)
In the next assay the test system is AGS. Nature of the assay: Antiproliferative activity against human AGS cells assessed as reduction in cell viability incubated for 72 hrs by MTT assay. It is filed as functional, cell-based.
In the next assay the test system is HUVEC. Nature of the assay: Anti-angiogenic activity against HUVEC cells assessed as inhibition of tubular structure formation at 10 uM […] by Matrigel based phase contrast microscopic analysis. It is filed as functional, cell-based. The settings on record: Homo sapiens.
Assay [3] deals with T3, Serine/threonine-protein kinase AKT (Homo sapiens) (UniProt P31751+Q9Y243+P31749). The experiment in a line: Inhibition of AKT in human AGS cells assessed as inhibition of GSK3beta phosphorylation up to 10 uM by immunoblot analysis. The settings on record: dose microM <=10, time 2-6 hrs, TDE = time-dependent effect. The format is cell-based. The essentials:
(§1)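 Western blot in AGS cells treated with DMSO or compound at 2 or 10 μM for 2 or 6 h. Phospho-GSK3β was probed with β-actin as loading control and blots were quantified. Three independent experiments were run, with Student's two-tailed t test against control.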
On the technique in general: In western blotting, separated proteins are transferred to a membrane and probed.

The target of assay [4] is T3, Serine/threonine-protein kinase AKT (Homo sapiens). The experiment in a line: Inhibition of AKT in human AGS cells assessed as inhibition of GSK3beta phosphorylation incubated for up to 6 hrs by immunoblot analysis. It is filed as cell-based. The conditions noted are these: dose 2-10 µM, time hrs <=6. The essentials:
as §1

Assay [5] addresses T4, Aminopeptidase N (Sus scrofa) (UniProt P15145).
T4 sequence (whole entry): T1 sequence (P15145 whole entry)
The experiment in a line: Potency index, ratio of bestatin IC50 to test compound IC50 for inhibition of APN in pig kidney microsomes assessed as reduction in p-nitroanilide release using L-leu-p-nitroanilide as substrate incubated for 30 mins by UV absorption based analysis.

The source made the active and inactive calls. No cut-off for these calls is given here.

T2 sequence (P31749 whole entry): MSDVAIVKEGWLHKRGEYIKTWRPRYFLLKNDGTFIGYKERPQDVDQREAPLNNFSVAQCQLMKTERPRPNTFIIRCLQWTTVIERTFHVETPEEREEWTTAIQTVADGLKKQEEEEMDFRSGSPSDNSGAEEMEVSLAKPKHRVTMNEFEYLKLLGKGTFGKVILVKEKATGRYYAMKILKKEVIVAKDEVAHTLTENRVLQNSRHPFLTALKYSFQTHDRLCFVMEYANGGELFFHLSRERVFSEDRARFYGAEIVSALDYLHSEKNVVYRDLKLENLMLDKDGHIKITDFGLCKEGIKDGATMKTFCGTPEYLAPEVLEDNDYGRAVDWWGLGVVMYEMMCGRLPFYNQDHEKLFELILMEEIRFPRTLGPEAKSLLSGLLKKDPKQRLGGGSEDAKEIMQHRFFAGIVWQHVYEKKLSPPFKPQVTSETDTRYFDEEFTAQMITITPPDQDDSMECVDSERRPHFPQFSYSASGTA
T3 sequence (P31749 whole entry, looked up): as the sequence (P31749 whole entry) above
T3 sequence (P31751 whole entry, looked up): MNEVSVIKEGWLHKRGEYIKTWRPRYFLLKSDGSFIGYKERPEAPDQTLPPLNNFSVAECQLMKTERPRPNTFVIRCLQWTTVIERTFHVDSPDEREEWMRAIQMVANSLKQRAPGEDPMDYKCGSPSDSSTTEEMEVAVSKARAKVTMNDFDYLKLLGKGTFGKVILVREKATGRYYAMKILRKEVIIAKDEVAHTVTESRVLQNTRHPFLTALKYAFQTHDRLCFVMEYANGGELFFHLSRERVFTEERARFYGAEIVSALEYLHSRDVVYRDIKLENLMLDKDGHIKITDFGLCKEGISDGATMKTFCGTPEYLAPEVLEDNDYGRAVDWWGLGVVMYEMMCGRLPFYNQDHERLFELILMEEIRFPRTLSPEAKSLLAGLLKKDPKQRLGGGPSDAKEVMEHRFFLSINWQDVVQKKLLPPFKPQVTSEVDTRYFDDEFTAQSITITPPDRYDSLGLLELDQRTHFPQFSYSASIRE
T3 sequence (Q9Y243 whole entry, looked up): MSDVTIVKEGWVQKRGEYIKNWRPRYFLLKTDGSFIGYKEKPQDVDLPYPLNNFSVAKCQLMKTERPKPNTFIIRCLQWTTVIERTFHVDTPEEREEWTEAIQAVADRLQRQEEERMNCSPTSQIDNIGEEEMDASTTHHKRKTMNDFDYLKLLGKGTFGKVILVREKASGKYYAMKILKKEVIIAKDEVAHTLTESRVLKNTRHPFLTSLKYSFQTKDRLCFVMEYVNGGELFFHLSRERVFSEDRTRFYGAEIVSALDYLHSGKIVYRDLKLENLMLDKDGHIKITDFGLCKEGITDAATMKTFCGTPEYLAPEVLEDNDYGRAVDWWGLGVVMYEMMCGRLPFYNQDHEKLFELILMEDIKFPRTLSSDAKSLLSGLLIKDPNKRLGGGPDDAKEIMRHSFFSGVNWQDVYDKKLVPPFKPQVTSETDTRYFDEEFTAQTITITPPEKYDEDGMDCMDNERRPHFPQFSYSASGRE

Broadly, the IC50 is the concentration at which inhibition is half-maximal. For orientation: inhibition means the percentage by which the read-out fell short of the control. `NC1(C(=O)N[C@H](Cc2ccccc2)C(=O)NO)CCN(c2ncnc3[nH]ccc23)CC1`: the IC50 at Aminopeptidase N came to 670 nM. For the same compound, the inhibition in assay [1] was 21%.

As to `NC1(C(=O)N[C@H](C(=O)NO)c2ccccc2)CCN(c2ncnc3[nH]ccc23)CC1`, the IC50 on Aminopeptidase N was determined as 1490 nM. The compound also registered an inhibition in assay [1] of 35%.

For the compound `NC1(C(=O)N[C@@H](C(=O)NO)c2ccccc2)CCN(c2ncnc3[nH]ccc23)CC1`, the IC50 came to 960 nM on Aminopeptidase N; 121 nM in assay [2]; 20300 nM with NCI-H1975; 24800 nM with MCF7; 30700 nM in the assay with AGS. Also, the result with HUVEC was Active. Further, the inhibition in assay [1] turned out to be 60%.

On to `NC1(C(=O)N[C@H](Cc2c[nH]c3ccccc23)C(=O)NO)CCN(c2ncnc3[nH]ccc23)CC1`, for which the IC50 on Aminopeptidase N turned out to be 4160 nM. Further, the inhibition in assay [1] was 3%.

For the compound `NC1(C(=O)N[C@@H](Cc2c[nH]c3ccccc23)C(=O)NO)CCN(c2ncnc3[nH]ccc23)CC1`, the IC50 on Aminopeptidase N came out at 127000 nM. In addition, the inhibition in [1] is 5%.

In the case of `NC1(C(=O)N[C@@H](CCO)c2ccc(Cl)cc2)CCN(c2nc[nH]c3nccc2-3)CC1` [CAPIVASERTIB], the IC50 with NCI-H1975 came out at 2700 nM; in the assay on MCF7, 4200 nM; in the assay on AGS it was 9600 nM. Moreover, in the assay with HUVEC, the result was inactive.

For the compound `CC(C)C[C@H](NC(=O)[C@@H](O)[C@H](N)Cc1ccccc1)C(=O)O` [UBENIMEX], the half-inhibitory concentration (IC50) in the assay on NCI-H1975, with MCF7 and in the assay with AGS was > 200000 nM in each case. For the same compound, the result in the assay on HUVEC was Active.

In the case of `CC(C)C[C@@H](NC(=O)C1(N)CCN(c2ncnc3[nH]ccc23)CC1)C(=O)NO`, the results for the inhibition result in [3], in assay [4] and in assay [1] were “Tde”, “Dose-Dependent Effect” and 43%, respectively. For the same compound, the 50% inhibitory concentration (IC50) is 210 nM at Aminopeptidase N; 270 nM in [2]; 27400 nM with NCI-H1975; 32700 nM in the assay on MCF7; 52400 nM with AGS. Also, the result with HUVEC was Active.

`CC(C)C[C@@H](NC(=O)NC1CCN(c2ncnc3[nH]ccc23)CC1)C(=O)NO`: the IC50 on Aminopeptidase N was found to be 710 nM. The compound also registered an inhibition in assay [1] of 4%.

As for `NC1(C(=O)N[C@@H](Cc2ccccc2)C(=O)NO)CCN(c2ncnc3[nH]ccc23)CC1`, at Aminopeptidase N, the IC50 stood at 159000 nM. This compound gave an inhibition in assay [1] of 2%.

Take `CC(C)C[C@H](NC(=O)C1(N)CCN(c2ncnc3[nH]ccc23)CC1)C(=O)NO`: the concentration for half-maximal inhibition (IC50) on Aminopeptidase N was 32400 nM. Moreover, the inhibition in assay [1] amounted to 7%.

With `O=C(N[C@H](Cc1ccccc1)C(=O)NO)C1CCN(c2ncnc3[nH]ccc23)CC1`, on Aminopeptidase N, the 50% inhibitory concentration (IC50) stood at 710 nM. The compound also showed an inhibition in assay [1] of 7%.

As for `O=C(NO)[C@H](NC(=O)N1CCN(c2ncnc3[nH]ccc23)CC1)c1ccccc1`, the IC50 on Aminopeptidase N is 1040 nM.

On to `COc1ccc(Cn2ccc3ccc(C(=O)NO)cc32)cc1`, for which the outcome with HUVEC was inactive.

With `CC(C)[C@H](NC(=O)C1(N)CCN(c2ncnc3[nH]ccc23)CC1)C(=O)NO`, on Aminopeptidase N, the IC50 is 140000 nM. The compound further gave an inhibition in assay [1] of 5%.

Turning to `CC(C)[C@@H](NC(=O)C1(N)CCN(c2ncnc3[nH]ccc23)CC1)C(=O)NO`, at Aminopeptidase N, the half-maximal inhibitory concentration (IC50) was 470 nM. In addition, the inhibition in assay [1] was determined as 6%.

In the case of `CC(C)C[C@@H](NC(=O)C1CCN(c2ncnc3[nH]ccc23)CC1)C(=O)NO`, the half-maximal inhibitory concentration (IC50) at Aminopeptidase N amounted to 50 nM. Besides, the Ratio IC50 in [5] came to 70. Moreover, in assay [1], the inhibition stood at 2%.

Regarding `O=C(NC1CCN(c2ncnc3[nH]ccc23)CC1)N[C@H](Cc1ccccc1)C(=O)NO`, the 50% inhibitory concentration (IC50) at Aminopeptidase N stood at 900 nM. The compound further had an inhibition in [1] of 7%.

For the compound `O=C(NO)[C@@H](Cc1ccccc1)NC(=O)N1CCN(c2ncnc3[nH]ccc23)CC1`, at Aminopeptidase N, the half-maximal inhibitory concentration (IC50) worked out at 260 nM. Moreover, in assay [1], the inhibition amounted to 11%.

Take `O=C(NC1CCN(c2ncnc3[nH]ccc23)CC1)N[C@@H](C(=O)NO)c1ccccc1`: the IC50 at Aminopeptidase N came to 5400 nM.

Regarding `CC(C)C[C@@H](NC(=O)N1CCN(c2ncnc3[nH]ccc23)CC1)C(=O)NO`, the IC50 on Aminopeptidase N was found to be 210 nM. The inhibition in assay [1] came out at 29%.

In the case of `O=C(N[C@@H](C(=O)NO)c1ccccc1)C1CCN(c2ncnc3[nH]ccc23)CC1`, the concentration for half-maximal inhibition (IC50) on Aminopeptidase N turned out to be 390 nM.

Values taken from ChEMBL document CHEMBL4831560, “Design, Synthesis, and Biological Evaluation of APN and AKT Dual-Target Inhibitors” (ACS Med Chem Lett, 2021).
